Results published in ChEMBL document CHEMBL3875148, “Synthesis and biological evaluation of novel alkyl diamine linked bivalent β-carbolines as angiogenesis inhibitors” (Eur J Med Chem, 2016).
Calls of active or inactive are those of the source. No cut-off for these calls is given here.

System: EA.hy 926
Experiment: Antiangiogenic activity against human EAhy926 cells assessed as inhibition of VEGF-induced capillary-like tube formation measured after 24 hrs by phase contrast microscopic analysis
Format: functional, cell-based
Conditions: not given
Summary of the method: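 EA.HY926 cells were plated on Matrigel-coated wells and treated for 24 h at 0.3–30. Capillary-like tubules with multicentric junctions were scored by imaging against compound-free controls.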
With `CCCCn1c2ccccc2c2ccnc(CNCCCCCNCc3nccc4c5ccccc5n(CCCC)c34)c21` the inhibition was “Dose-dependent effect”.

System: EA.hy 926
Experiment: Antimigratory activity against human EAhy926 cells assessed as inhibition of VEGF-induced cell migration incubated for 24 hrs by wound healing assay
Format: functional, cell-based
Conditions: not given
Summary of the method: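 Wound-healing scratch assay in EA.HY926 endothelial cells with VEGF stimulation. Compound tested across 0.3 to 30, with Endostar as positive control. Migration was compared against untreated cells.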
With `CCCCn1c2ccccc2c2ccnc(CNCCCCCNCc3nccc4c5ccccc5n(CCCC)c34)c21` the inhibition was “Dose-dependent effect”.

System: not listed separately
Experiment: Antiproliferative activity against human EAhy926 cells measured after 48 hrs by MTT assay
Format: functional, cell-based
Conditions: EA.hy 926, 48 h
With `c1ccc(CCCn2c3ccccc3c3ccnc(CNCCCCNCc4nccc5c6ccccc6n(CCCc6ccccc6)c45)c32)cc1` the IC50 was 4.78 µM. In the case of `CC(C)n1c2ccccc2c2ccnc(CNCCCCCCNCc3nccc4c5ccccc5n(C(C)C)c34)c21`, the IC50 is reported as 8.56 µM. Compound `CCCCCCn1c2ccccc2c2ccnc(CNCCCCCNCc3nccc4c5ccccc5n(CCCCCC)c34)c21` has an IC50 of 5.16 µM. For `CCCCCCn1c2ccccc2c2ccnc(CNCCCNCc3nccc4c5ccccc5n(CCCCCC)c34)c21`, the IC50 was 9.23 µM. Compound `c1ccc(CCCn2c3ccccc3c3ccnc(CNCCCCCNCc4nccc5c6ccccc6n(CCCc6ccccc6)c45)c32)cc1` has an IC50 of 2.76 µM. For `CCCCn1c2ccccc2c2ccnc(CNCCCNCc3nccc4c5ccccc5n(CCCC)c34)c21`, the IC50 was 8.39 µM. In the case of `CCn1c2ccccc2c2ccnc(CNCCCCNCc3nccc4c5ccccc5n(CC)c34)c21`, the IC50 is reported as 5.36 µM. Work on `c1ccc2c(c1)[nH]c1c(CNCCCCCNCc3nccc4c3[nH]c3ccccc34)nccc12` yielded an IC50 of 14.5 µM. `c1ccc(CCCn2c3ccccc3c3ccnc(CNCCCCCCNCc4nccc5c6ccccc6n(CCCc6ccccc6)c45)c32)cc1` gave an IC50 of 3.22 µM. Work on `CCn1c2ccccc2c2ccnc(CNCCCNCc3nccc4c5ccccc5n(CC)c34)c21` yielded an IC50 of 7.77 µM. `Clc1cccc(Cn2c3ccccc3c3ccnc(CNCCCCCNCc4nccc5c6ccccc6n(Cc6cccc(Cl)c6)c45)c32)c1` showed an IC50 of 4.69 µM. With `CCCCCCCCn1c2ccccc2c2ccnc(CNCCCCCNCc3nccc4c5ccccc5n(CCCCCCCC)c34)c21` the IC50 was 8 µM. For `Cn1c2ccccc2c2ccnc(CNCCCCCCNCc3nccc4c5ccccc5n(C)c34)c21`, the IC50 was 11.5 µM. For `CCCCCCCCn1c2ccccc2c2ccnc(CNCCCCNCc3nccc4c5ccccc5n(CCCCCCCC)c34)c21`, the IC50 was 9.33 µM. With `Fc1ccc(Cn2c3ccccc3c3ccnc(CNCCCNCc4nccc5c6ccccc6n(Cc6ccc(F)cc6)c45)c32)cc1` the IC50 was 8.87 µM. In the case of `Cl.c1ccc2c(c1)[nH]c1c(CNCCCCNCc3nccc4c3[nH]c3ccccc34)nccc12`, the IC50 is reported as 25.8 µM. `COc1ccc(/C=C\c2cc(OC)c(OC)c(OC)c2)cc1OP(=O)(O)O` [FOSBRETABULIN] showed an IC50 of 6.4 µM. For `CCCCCCn1c2ccccc2c2ccnc(CNCCCCCCNCc3nccc4c5ccccc5n(CCCCCC)c34)c21`, the IC50 was 8.2 µM. Work on `Cn1c2ccccc2c2ccnc(CNCCCCNCc3nccc4c5ccccc5n(C)c34)c21` yielded an IC50 of 17 µM. With `c1ccc(Cn2c3ccccc3c3ccnc(CNCCCCCCNCc4nccc5c6ccccc6n(Cc6ccccc6)c45)c32)cc1` the IC50 was 3.81 µM. Work on `Fc1ccc(Cn2c3ccccc3c3ccnc(CNCCCCNCc4nccc5c6ccccc6n(Cc6ccc(F)cc6)c45)c32)cc1` yielded an IC50 of 4.96 µM. In the case of `CCCCn1c2ccccc2c2ccnc(CNCCCCCNCc3nccc4c5ccccc5n(CCCC)c34)c21`, the IC50 is reported as 2.16 µM. Work on `CC(C)Cn1c2ccccc2c2ccnc(CNCCCCCCNCc3nccc4c5ccccc5n(CC(C)C)c34)c21` yielded an IC50 of 5.55 µM. In the case of `c1ccc(Cn2c3ccccc3c3ccnc(CNCCCNCc4nccc5c6ccccc6n(Cc6ccccc6)c45)c32)cc1`, the IC50 is reported as 8.89 µM. `CCCCCCn1c2ccccc2c2ccnc(CNCCCCNCc3nccc4c5ccccc5n(CCCCCC)c34)c21` gave an IC50 of 8.93 µM. With `CC(C)Cn1c2ccccc2c2ccnc(CNCCCCNCc3nccc4c5ccccc5n(CC(C)C)c34)c21` the IC50 was 8.06 µM. For `CCCCn1c2ccccc2c2ccnc(CNCCCCNCc3nccc4c5ccccc5n(CCCC)c34)c21`, the IC50 was 4.37 µM. With `CCCCn1c2ccccc2c2ccnc(CNCCCCCCNCc3nccc4c5ccccc5n(CCCC)c34)c21` the IC50 was 2.92 µM. Compound `c1ccc(CCCn2c3ccccc3c3ccnc(CNCCCNCc4nccc5c6ccccc6n(CCCc6ccccc6)c45)c32)cc1` has an IC50 of 9.35 µM.

System: not listed separately
Experiment: Aqueous solubility of the compound
Format: physicochemical
Conditions: not given
With `Cl.c1ccc2c(c1)[nH]c1c(CNCCCCNCc3nccc4c3[nH]c3ccccc34)nccc12` the solubility was greater than 10000 µg/mL.

Organism: Gallus gallus
Experiment: Antiangiogenic activity against 5-day-old chicken egg chorioallantoic membrane at 0.3 to 30 uM/disc incubated for 48 hrs by microscopic analysis
Format: functional, tissue-based
Conditions: not given
For `CCCCn1c2ccccc2c2ccnc(CNCCCCCNCc3nccc4c5ccccc5n(CCCC)c34)c21`, the Activity was “Active”.
